# According to ChEMBL document CHEMBL1671820, “Incorporation of basic side chains into cryptolepine scaffold: structure-antimalarial activity relationships and mechanistic studies” (J Med Chem, 2011):
# Key:
# Plasmodium falciparum [1] = test: Resistance index, ratio of IC50 for chloroquine-resistant ring stage Plasmodium falciparum W2 to IC50 for chloroquine-sensitive ring stage Plasmodium falciparum 3D7; assay type: functional
# Outline: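 W2 IC50 divided by 3D7 IC50. Both were measured by 48 h YOYO-1 flow-cytometric growth assay on sorbitol-synchronised 1% ring-stage cultures in human erythrocytes at 37 C under 3% O2.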
# Plasmodium falciparum [2] = test: Antiplasmodial activity against chloroquine-sensitive ring stage Plasmodium falciparum 3D7 infected in human red blood cells after 48 hrs; assay type: functional, organism-based; settings: 3D7, 48 h
# [3] = Inhibition of Plasmodium falciparum falcipain 2
# [4] = Inhibition of Plasmodium falciparum falcipain 3
# Nucleic Acid = test: Binding affinity to s(GATCCTAGGATC)2-DNA by fluorescence spectroscopy; assay type: nucleic-acid assay
# Outline: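 Buffer 0.01 M phosphate pH 7.4, 0.1 M NaCl, 25.0 C, 1 cm quartz cuvettes. Fluorescence: excitation 339 nm, emission 450–500 nm. Dilution-corrected intensity change fitted to single-site binding for Kd; Kass taken as 1/Kd.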
# Heme = test: Binding affinity to heme by UV-visible titration
# Outline: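 Hematin monomer (FPIX-OH, 10 μM) in pH 5.5 HEPES-buffered 40% DMSO v/v at 25 C, titrated with ligand from 100 μM solution until above hematin concentration. Stirred 1 min per addition; spectra 230–500 nm, Soret change at 402 nm. Absorbance dilution-corrected, nonlinear fit for Kd; Kass calculated from Kd.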
# Plasmodium falciparum [5] = test: Antiplasmodial activity against chloroquine-sensitive, mefloquine-resistant ring stage Plasmodium falciparum D6 infected in human red blood cells after 48 hrs; assay type: functional, organism-based; settings: D6, 48 h
# [6] = Selectivity index, ratio of IC50 for african green monkey Vero cells to IC50 for chloroquine-resistant ring stage Plasmodium falciparum W2; assay type: toxicity, cell-based; settings: read-out: Ratio IC50
# Outline: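 Vero IC50 divided by W2 IC50. Vero: 15000 cells/well adhered overnight, then log dilutions from 30 mg/mL DMSO stock for 48 h. MTT 0.5 mg/mL final for 2 h at 37 C, formazan dissolved in 95% ethanol, A570 read against DMSO vehicle as 100% viability. W2: 48 h YOYO-1 flow-cytometric growth assay in human erythrocytes.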
# Plasmodium falciparum [7] = test: Antiplasmodial activity against chloroquine and pyrimethamine-resistant ring stage Plasmodium falciparum V1/S infected in human red blood cells after 48 hrs; assay type: functional, organism-based
# Plasmodium falciparum [8] = test: Antiplasmodial activity against chloroquine-resistant ring stage Plasmodium falciparum W2 infected in human red blood cells after 48 hrs; assay type: functional, organism-based; settings: W2, 48 h
# Vero = test: Cytotoxicity against african green monkey Vero cells after 48 hrs by MTT assay; assay type: cell-based; settings: Chlorocebus sabaeus
# Outline: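 Vero monkey kidney cells in DMEM with 10% FBS at 37 C, 7% CO2; seeded 15000 cells/well and adhered overnight. Log dilutions from 30 mg/mL DMSO stock, 48 h exposure. MTT at 0.5 mg/mL final for 2 h; formazan dissolved in 95% ethanol, read at 570 nm. Viability relative to DMSO-medium wells; IC50 from concentration–viability curve; doxorubicin as standard.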
Compound,Ratio IC50 (Plasmodium falciparum [1]),IC50 (Plasmodium falciparum [2]),IC50 [3],IC50 [4],Ka (Nucleic Acid),Ka (Heme),IC50 (Plasmodium falciparum [5]),selectivity ratio [6],IC50 (Plasmodium falciparum [7]),IC50 (Plasmodium falciparum [8]),IC50 (Vero)
CN(C)CC(C)(C)CNc1c2ccccc2[n+](C)c2c1[nH]c1ccccc12.[Cl-],1.3,146 nM,33.5 µM,26 µM,2.6 ×10⁶ /M,0.069 ×10⁶ /M,250 nM,18,144 nM,–,–
C[n+]1c2ccccc2c(NC2CCN(Cc3ccccc3)CC2)c2[nH]c3ccccc3c21.[Cl-],1.8,56 nM,12.8 µM,–,0.68 ×10⁶ /M,0.125 ×10⁶ /M,86 nM,21,59 nM,108 nM,–
C[n+]1c2ccccc2c(NCCCN2CCCCC2)c2[nH]c3ccccc3c21.[Cl-],1.3,23 nM,–,–,5.3 ×10⁶ /M,0.161 ×10⁶ /M,34 nM,56,28 nM,–,20 µM
CCN(CC)c1c2ccccc2[n+](C)c2c1[nH]c1ccccc12.[Cl-],0.7,2200 nM,18 µM,46.3 µM,0.47 ×10⁶ /M,0.19 ×10⁶ /M,1290 nM,2,1770 nM,1250 nM,–
C[n+]1c2ccccc2c(NCCCN)c2[nH]c3ccccc3c21.[Cl-],0.2,54 nM,11 µM,14 µM,0.25 ×10⁶ /M,0.18 ×10⁶ /M,71 nM,371,133 nM,26 nM,10 µM
C[n+]1c2ccccc2c(Nc2ccc(N3CCCCC3)cc2)c2[nH]c3ccccc3c21.[Cl-],2.6,375 nM,8.2 µM,–,3.4 ×10⁶ /M,0.21 ×10⁶ /M,287 nM,11,176 nM,455 nM,–
CC(C)CN1CCC(Nc2c3ccccc3[n+](C)c3c2[nH]c2ccccc23)CC1.[Cl-],0.9,70 nM,10.5 µM,16 µM,0.74 ×10⁶ /M,0.227 ×10⁶ /M,86 nM,70,76 nM,70 nM,–
C[n+]1c2ccccc2c(NCCCCN)c2[nH]c3ccccc3c21.[Cl-],0.2,190 nM,–,–,1.4 ×10⁶ /M,0.147 ×10⁶ /M,245 nM,1310,422 nM,65 nM,> 85 µM
CN(C)CCNc1c2ccccc2[n+](C)c2c1[nH]c1ccccc12.[Cl-],0.8,62 nM,> 50 µM,–,3.1 ×10⁶ /M,0.12 ×10⁶ /M,66 nM,111,85 nM,–,–
CCN(CC)CCCC(C)Nc1c2ccccc2[n+](C)c2c1[nH]c1ccccc12.[Cl-] (centres undefined),0.4,145 nM,11.6 µM,7 µM,4.3 ×10⁶ /M,0.062 ×10⁶ /M,161 nM,103,274 nM,122 nM,–
CCN(CC)CCCNc1c2ccccc2[n+](C)c2c1[nH]c1ccccc12.[Cl-],1.1,20 nM,–,–,9.1 ×10⁶ /M,0.127 ×10⁶ /M,–,78,29 nM,–,–
CCN(CC)CCCNc1c2ccc(Cl)cc2[n+](C)c2c1[nH]c1ccccc12.[Cl-],0.5,34 nM,11 µM,–,17 ×10⁶ /M,0.11 ×10⁶ /M,70 nM,60,40 nM,21 nM,13 µM
